This is an account of results in ChEMBL document CHEMBL1122831, “Synthesis and structure-activity relationships of novel arylfluoroquinolone antibacterial agents” (1985).

As usually defined, the MIC is the lowest concentration found to suppress growth.

Common to all, as to format: functional
Assay [1] concerns Escherichia coli. Briefly: Minimum inhibition concentration in vitro determined against Escherichia coli juhl. The settings on record: Escherichia coli; read-out: MIC. In short, it runs like this: (§1)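 Agar dilution on brain-heart infusion (BHI) agar with twofold dilutions from a 2000 µg/mL stock, giving final test concentrations of 200-0.005 µg/mL. Organisms were grown overnight in BHI broth at 36 °C, and about 10⁴ organisms were inoculated per plate. Plates were incubated 18 h at 36 °C. MIC was the lowest concentration with no visible growth.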

For assay [2], the system named is Klebsiella aerogenes. Briefly: Minimum inhibition concentration in vitro determined against Enterobacteri aerogenes ATCC 13048. In short, it runs like this: as §1
In assay [3] the test system is Klebsiella pneumoniae. As to the kind of experiment: Minimum inhibition concentration in vitro determined against Klebsiella pneumoniae 8045. In short, it runs like this:
as §1

In assay [4] the test system is Pseudomonas aeruginosa. As to the kind of experiment: Minimum inhibition concentration in vitro determined against Pseudomona aeruginosa 5007. In short, it runs like this:
as §1

Assay [5] relates to Pseudomonas aeruginosa. As to the kind of experiment: Minimum inhibition concentration in vitro determined against Pseudomona aeruginosa K799/WT. In short, it runs like this: as §1
The test system of assay [6] is Staphylococcus epidermidis. Briefly: Minimum inhibition concentration in vitro determined against Staphylococcus epidermidis 3519. In a few lines:
as §1

In assay [7] the test system is Staphylococcus aureus. As to the kind of experiment: Minimum inhibition concentration in vitro determined against Staphylococcus aureus ATCC 6538P. In a few lines:
as §1

The subject of assay [8] is Streptococcus pyogenes. Briefly: Minimum inhibition concentration in vitro determined against Streptococcus pyogenes 930. In short, it runs like this:
as §1

The test system of assay [9] is Staphylococcus aureus. Briefly: Minimum inhibition concentration in vitro determined against Staphylococcus aureus CMX 686B. In a few lines: as §1
The subject of assay [10] is Enterococcus faecium. As to the kind of experiment: Minimum inhibition concentration in vitro determined against Streptococcus faecium ATCC 8043. In short, it runs like this: as §1
In assay [11] the test system is Acinetobacter. As to the kind of experiment: Minimum inhibition concentration in vitro determined against Acinetobacter sp CMX669. In short, it runs like this:
as §1

Converted amounts (≈) assume the structure as drawn.

As to `O=C(O)c1cn(-c2ccc(F)cc2)c2cc(N3CCC(O)C3)c(F)cc2c1=O` (stereo not given), the MIC in [1] was found to be 0.2 µg/mL (≈ 0.518 µM); in assay [2], 0.78 µg/mL (≈ 2.02 µM); in assay [3] it was 0.2 µg/mL (≈ 0.518 µM); in assay [4] it was 3.1 µg/mL (≈ 8.02 µM); in assay [5] it was 3.1 µg/mL (≈ 8.02 µM); in [6], 0.2 µg/mL (≈ 0.518 µM). Besides, the MIC in [7] was less than 0.1 µg/mL; in assay [8] it was 1.56 µg/mL (≈ 4.04 µM); in [9], less than 0.1 µg/mL; in assay [10], 1.56 µg/mL (≈ 4.04 µM); in assay [11] it was 0.39 µg/mL (≈ 1.01 µM).

As to `CC(=O)N1CCN(c2cc3c(cc2F)c(=O)c(C(=O)O)cn3-c2ccc(F)cc2)CC1`, the MIC in assay [1] stood at 1.56 µg/mL (≈ 3.65 µM); in assay [2], 3.1 µg/mL (≈ 7.25 µM); in [3] it was 1.56 µg/mL (≈ 3.65 µM); in assay [4], 12.5 µg/mL (≈ 29.2 µM); in assay [5] it was 12.5 µg/mL (≈ 29.2 µM); in assay [6], 0.78 µg/mL (≈ 1.82 µM). For the same compound, the MIC turned out to be 0.2 µg/mL (≈ 0.468 µM) in [7]; 1.56 µg/mL (≈ 3.65 µM) in [8]; 0.2 µg/mL (≈ 0.468 µM) in [9]; 3.1 µg/mL (≈ 7.25 µM) in [10]; 12.5 µg/mL (≈ 29.2 µM) in assay [11].

In the case of `NC1CCN(c2cc3c(cc2F)c(=O)c(C(=O)O)cn3-c2ccc(F)cc2)C1` (stereo not given), the MIC was 0.02 µg/mL (≈ 0.0519 µM) in assay [1]; 0.05 µg/mL (≈ 0.13 µM) in [2]; 0.02 µg/mL (≈ 0.0519 µM) in assay [3]; 0.2 µg/mL (≈ 0.519 µM) in assay [4]; 0.2 µg/mL (≈ 0.519 µM) in [5]; 0.05 µg/mL (≈ 0.13 µM) in [6]. In addition, the MIC was 0.05 µg/mL (≈ 0.13 µM) in assay [7]; 0.1 µg/mL (≈ 0.259 µM) in [8]; 0.05 µg/mL (≈ 0.13 µM) in assay [9]; 0.78 µg/mL (≈ 2.02 µM) in [10]; 0.2 µg/mL (≈ 0.519 µM) in assay [11].

As for `CN1CCN(c2cc3c(cc2F)c(=O)c(C(=O)O)cn3-c2ccc(F)cc2)CC1=O`, the MIC in assay [1] was 0.39 µg/mL (≈ 0.943 µM); in [2], 0.39 µg/mL (≈ 0.943 µM); in assay [3], 0.2 µg/mL (≈ 0.484 µM); in [4], 1.56 µg/mL (≈ 3.77 µM); in assay [5], 0.78 µg/mL (≈ 1.89 µM); in assay [6] it was 0.2 µg/mL (≈ 0.484 µM). The MIC in [7] was found to be 0.1 µg/mL (≈ 0.242 µM); in [8], 0.39 µg/mL (≈ 0.943 µM); in [9] it was 0.2 µg/mL (≈ 0.484 µM); in [10], 0.78 µg/mL (≈ 1.89 µM); in assay [11], 0.39 µg/mL (≈ 0.943 µM).

For `O=C(O)c1cn(-c2ccc(F)cc2)c2cc(N3CCOCC3)c(F)cc2c1=O`, the MIC was found to be 0.39 µg/mL (≈ 1.01 µM) in assay [1]; 0.78 µg/mL (≈ 2.02 µM) in assay [2]; 0.39 µg/mL (≈ 1.01 µM) in [3]; 3.1 µg/mL (≈ 8.02 µM) in assay [4]; 3.1 µg/mL (≈ 8.02 µM) in [5]; 0.2 µg/mL (≈ 0.518 µM) in [6]. Also, the MIC was 0.1 µg/mL (≈ 0.259 µM) in [7]; 1.56 µg/mL (≈ 4.04 µM) in assay [8]; 0.1 µg/mL (≈ 0.259 µM) in assay [9]; 1.56 µg/mL (≈ 4.04 µM) in assay [10]; 0.78 µg/mL (≈ 2.02 µM) in [11].

In the case of `COc1ccc(-n2cc(C(=O)O)c(=O)c3cc(F)c(N4CCN(C)CC4)cc32)cc1`, the MIC in [1] came to 50 µg/mL (≈ 122 µM); in assay [2], 50 µg/mL (≈ 122 µM); in assay [3], 12.5 µg/mL (≈ 30.4 µM); in [4] it was 200 µg/mL (≈ 486 µM); in [5] it was 100 µg/mL (≈ 243 µM); in assay [6], 50 µg/mL (≈ 122 µM). For the same compound, the MIC in [7] came out at 12.5 µg/mL (≈ 30.4 µM); in assay [8], 50 µg/mL (≈ 122 µM); in [9], 12.5 µg/mL (≈ 30.4 µM); in assay [10], 100 µg/mL (≈ 243 µM); in assay [11] it was 50 µg/mL (≈ 122 µM).

In the case of `CCCCN1CCN(c2cc3c(cc2F)c(=O)c(C(=O)O)cn3-c2ccc(F)cc2)CC1`, the MIC worked out at 1.56 µg/mL (≈ 3.53 µM) in assay [1]; 1.56 µg/mL (≈ 3.53 µM) in [2]; 0.39 µg/mL (≈ 0.883 µM) in assay [3]; 12.5 µg/mL (≈ 28.3 µM) in assay [4]; 12.5 µg/mL (≈ 28.3 µM) in assay [5]; 1.56 µg/mL (≈ 3.53 µM) in assay [6]. The minimal inhibitory concentration (MIC) in assay [7] came out at 0.78 µg/mL (≈ 1.77 µM); in [8], 6.2 µg/mL (≈ 14 µM); in assay [9] it was 0.78 µg/mL (≈ 1.77 µM); in [10] it was 12.5 µg/mL (≈ 28.3 µM); in assay [11], 3.1 µg/mL (≈ 7.02 µM).

Regarding `Cc1ccccc1-n1cc(C(=O)O)c(=O)c2cc(F)c(N3CCN(C)CC3)cc21`, the MIC in assay [1] amounted to 1.56 µg/mL (≈ 3.95 µM); in [2], 3.1 µg/mL (≈ 7.84 µM); in [3], 1.56 µg/mL (≈ 3.95 µM); in [4] it was 25 µg/mL (≈ 63.2 µM); in assay [5], 12.5 µg/mL (≈ 31.6 µM); in assay [6] it was 3.1 µg/mL (≈ 7.84 µM). The MIC in [7] worked out at 3.1 µg/mL (≈ 7.84 µM); in assay [8] it was 50 µg/mL (≈ 126 µM); in [9] it was 3.1 µg/mL (≈ 7.84 µM); in assay [10], 50 µg/mL (≈ 126 µM); in assay [11], 1.56 µg/mL (≈ 3.95 µM).

Regarding `O=C(O)c1cn(-c2ccc(F)cc2)c2cc(N3CCSCC3)c(F)cc2c1=O`, the MIC was 0.78 µg/mL (≈ 1.94 µM) in [1]; 0.78 µg/mL (≈ 1.94 µM) in [2]; 0.39 µg/mL (≈ 0.969 µM) in [3]; 3.1 µg/mL (≈ 7.7 µM) in assay [4]; 3.1 µg/mL (≈ 7.7 µM) in assay [5]; 0.1 µg/mL (≈ 0.248 µM) in [6]. Besides, the MIC in assay [7] was determined as 0.05 µg/mL (≈ 0.124 µM); in assay [8], 0.78 µg/mL (≈ 1.94 µM); in assay [9], 0.05 µg/mL (≈ 0.124 µM); in [10] it was 0.78 µg/mL (≈ 1.94 µM); in [11], 0.78 µg/mL (≈ 1.94 µM).

For the compound `O=C(O)c1cn(-c2ccc(F)cc2)c2cc(N3CCC(O)CC3)c(F)cc2c1=O`, the MIC was determined as 0.39 µg/mL (≈ 0.974 µM) in assay [1]; 1.56 µg/mL (≈ 3.9 µM) in assay [2]; 0.39 µg/mL (≈ 0.974 µM) in assay [3]; 6.2 µg/mL (≈ 15.5 µM) in [4]; 3.1 µg/mL (≈ 7.74 µM) in assay [5]; 0.39 µg/mL (≈ 0.974 µM) in [6]. Further, the MIC in assay [7] was 0.1 µg/mL (≈ 0.25 µM); in assay [8], 1.56 µg/mL (≈ 3.9 µM); in assay [9], 0.1 µg/mL (≈ 0.25 µM); in [10], 1.56 µg/mL (≈ 3.9 µM); in [11], 1.56 µg/mL (≈ 3.9 µM).
